Only some compounds are listed: those with a hit (about 3.1% of all), similar ones and a draw of the others.
KCNQ1 block – blocks the human KCNQ1 potassium channel; B-score at 10 µM; 1.3% of 310,000 active; CHO-K1 KCNQ1, FluxOR thallium flux fluorescence; hits give high values;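 active = compounds whose thallium flux B-score, printed positive for inhibition, exceeds three library SD while starting fluorescence stays within three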;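 note: channel opened by potassium depolarization with thallium stimulus after 20 min compound exposure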
KCNK3 inh – human KCNK3 channel inhibition, primary screen | O14649 | CHO-KCNK3 thallium flux, FluxOR fluorescence; hits give low values | B-score at 10 µM | 0.84% of 340,000 active | AID 602410;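 active = B-score under library mean minus 4 SD, starting fluorescence ratio at most library mean plus 5 SD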;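 note: more negative B-score means stronger inhibition of thallium flux through KCNK3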
Target sequence (O14649 whole entry, looked up): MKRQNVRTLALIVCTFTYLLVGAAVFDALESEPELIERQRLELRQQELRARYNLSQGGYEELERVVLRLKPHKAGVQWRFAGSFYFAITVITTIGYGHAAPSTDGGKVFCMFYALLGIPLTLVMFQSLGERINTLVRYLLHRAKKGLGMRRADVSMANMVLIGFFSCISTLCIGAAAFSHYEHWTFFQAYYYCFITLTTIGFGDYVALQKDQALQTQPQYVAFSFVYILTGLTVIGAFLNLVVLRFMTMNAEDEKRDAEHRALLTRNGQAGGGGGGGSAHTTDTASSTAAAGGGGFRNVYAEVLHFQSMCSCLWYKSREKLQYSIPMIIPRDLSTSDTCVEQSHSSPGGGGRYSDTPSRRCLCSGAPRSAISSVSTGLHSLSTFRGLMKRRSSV
KCNK9 inh – inhibitors of human KCNK9 two-pore domain potassium channel; AID 488922; HEK293 KCNK9, FluxOR thallium flux fluorescence; hits give low values; 1.2% of 310,000 active; B-score at 10 µM; Q9NPC2;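 active = ratio B-score over 3 SD below the library mean, with starting fluorescence within 5 SD of its mean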;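 note: negative B-score means less thallium flux so channel inhibition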
hERG rescue – hERG (human) protection from proarrhythmic block; AID 1511; CHO-hERG, FluxOR thallium flux, dofetilide IC70 present; Q12809; 0.51% of 310,000 active; activation (rescue from dofetilide block), less the hit threshold, % at 10 µM;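 active = activation above the mean of controls blocked by dofetilide plus 5 SD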;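 note: thallium influx through hERG after potassium depolarization seen as dye fluorescence rise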
KCNQ1 pot – human KCNQ1 channel potentiation or activation; CHO-K1 KCNQ1, thallium flux FluxOR fluorescence; hits give high values; B-score at 10 µM; 0.35% of 310,000 active; AID 2648;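 active = fluorescence ratio B-score, a plate-corrected score, at least three library SD, with initial intensity B-score within 5 SD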
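Assay system: CHO-K1 cells stably expressing KCNQ1; Medium: assay buffer with matched DMSO; Also added: K+/Tl+ depolarizing stimulus; Dosing: single dose; Timing: dye 90 min, compound 20 min, room temperature; Measured by: kinetic FluxOR thallium fluorescence, 10-s 1-Hz baseline, 110-s post-stimulus read; Read-out: peak-minus-minimum fluorescence over initial fluorescence, negative-control normalized, B-scored.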
Starred values were filed as active, the others as inactive; i = inactive; x = no result given.

SMILES	KCNQ1 block	KCNK3 inh	KCNK9 inh	hERG rescue	KCNQ1 pot
O=C(NCc1ccc(F)cc1)C(=O)Nc1nc(C23CC4CC(CC(C4)C2)C3)cs1	i	i	i	4.9*	i
CN(C(=S)Nc1ccc(SC(F)F)cc1)C(c1ccccc1)c1ccccc1	10*	i	i	-11	i
CCc1ccc(NC2=CC(=O)CC(c3ccco3)C2)cc1 (stereo unspecified)	i	i	-7*	-7	i
CCc1cc(C(=O)OC)c(NC(=O)CN2CCN(C(=O)c3ccco3)CC2)s1	i	i	i	-2	i
COc1cccc(CN2CCN(c3cccc(C(F)(F)F)c3)CC2)c1OC	i	i	i	-13	i
O=C(Cn1nnc2ccccc21)N/N=C\C=C\c1ccccc1	i	i	i	6.7*	i
Cc1ccc2ccccc2c1NC(=O)c1ccco1	i	i	i	-6	i
COc1ccc(C[C@H]2CN3C(=NC[C@@H]3Cc3ccccc3)N2CCNC(=O)c2ccc(C)c(Br)c2)cc1	9*	i	i	-23	i
CC(C)Cn1c(=S)[nH]c2cc(Cl)ccc21	i	i	i	6.9*	i
CSc1ccc(C=NNc2ccc(S(=O)(=O)Nc3ccccc3C(=O)O)cc2[N+](=O)[O-])cc1	x	i	x	x	x
COc1ccc(C(CC(=O)O)NC(=O)C(c2ccccc2)c2ccccc2)cc1 (stereo unspecified)	i	i	i	11*	i
O=C(c1cc(Cl)ccc1OCc1ccccc1)N1CCOCC1	i	i	i	-7	i
O=C(COC(=O)c1ccc(Br)cc1)NCCN1C(=O)CSC1=O	i	i	i	7.3*	i
Cc1ccc(C)c(C(=O)COC(=O)c2cc([N+](=O)[O-])ccc2N2CCOCC2)c1	i	i	i	-14	i
CNC(=O)c1ccc(-c2cc(C(F)(F)F)nn2C)s1	i	i	i	-7	i
CCC(C)Nc1ccc(NC(C)CC)cc1 (stereo unspecified)	x	-8.9*	x	x	x
O=C(CCc1nc2ccccc2c(=O)[nH]1)N1CCN(S(=O)(=O)c2ccc(F)cc2)CC1	x	i	x	x	x
Cc1nc(NCc2cccnc2)c2c3c(sc2n1)CC(C)CC3 (stereo unspecified)	i	i	i	52*	38*
O=C(O)c1cccc(S(=O)(=O)Nc2ccc3c(c2)CCC3)c1	i	i	i	0	i
S=C1N(c2ccccc2)C(c2ccccc2)N2CCCN12 (stereo unspecified)	i	i	i	-7	8*
COc1ccc(-c2[nH]c3ccccc3c2SCCNC(=O)c2cc3ccccc3oc2=O)cc1	8*	i	i	-16	i
CC1=C(C(=O)Nc2ccccc2)C(c2ccco2)C(C#N)=C(SCc2ccccc2)N1 (stereo unspecified)	11*	x	i	-12	i
CCOCCN1CCN(c2c(CC)c(C)nc3cc(-c4cc(OC)cc(OC)c4)nn23)CC1	i	i	-7.2*	-9	i
CC(C)(C)C(=O)NC(=S)NNC(=O)c1sc2ccccc2c1Cl	i	i	i	34*	49*
COc1cc([N+](=O)[O-])ccc1NC(=O)NNC(=O)c1sccc1C	i	i	i	-8	i
SMILES	KCNQ1 block	KCNK3 inh	KCNK9 inh	hERG rescue	KCNQ1 pot
O=C(O)c1ccc(CN2C(=O)c3cccc4c([N+](=O)[O-])ccc(c34)C2=O)cc1	10*	i	i	-8	i
CCNC(=S)N1CCn2cccc2C1c1ccc(F)cc1 (stereo unspecified)	i	i	-8*	-8	i
Cc1ccc(/C(=N/Nc2nc3ccccc3s2)C2=C(O)c3ccccc3C2=O)cc1	10*	i	i	-16	i
CCOc1cc(/C=C2\N=C(SCC)SC2=O)cc([N+](=O)[O-])c1OC(C)=O	8*	i	i	-22	i
CC1CN(c2nc3ccccc3nc2C(C#N)C(=O)NCc2ccc3c(c2)OCO3)CC(C)O1 (stereo unspecified)	i	i	i	-19	23*
O=C(c1cc(COc2ccc3ncccc3c2)on1)N1CCC(O)CC1	i	i	i	-10	i
COc1ccc(CN(C)CC(O)COC(c2ccccc2)c2ccccc2)c(OC)c1OC (stereo unspecified)	i	i	i	-10	i
Clc1ccc(Cc2ccccn2)cc1	x	i	x	x	x
CCc1noc(C)c1C(=O)N1CCC(CCC(=O)Nc2cccc(OC)c2)CC1	i	i	i	-4	i
CCOc1ccc(CCNC(=O)CSc2nc3ncc(Cl)cc3[nH]2)cc1OCC	i	i	i	-4	i
CC(CC(=O)NC1CCCCC1)S(=O)(=O)c1ccc2c(c1)NC(=O)CO2 (stereo unspecified)	i	i	i	-8	i
O=C(Nc1cccnc1)c1ccc(COc2cc(Cl)ccc2Cl)o1	i	i	i	26*	i
CC(=O)C[C@H]1c2cc(C(F)(F)F)ccc2S(=O)(=O)N1Cc1ccccc1	i	i	i	-12	9*
O=C(CCNC(=O)C1CCN(S(=O)(=O)c2ccccc2)CC1)Nc1ccccc1	i	i	i	-11	i
CC1Cc2ccccc2N1C(=S)NC(=O)c1ccc(Cl)cc1Cl (stereo unspecified)	i	i	i	32*	24*
c1ccc2c(c1)CCN(c1nc(CN3CCOCC3)nc3sc4c(c13)CCCC4)C2	6*	i	i	-13	i
Cc1nn(-c2cccc(Cl)c2)c(Cl)c1/C=N/NC(=O)c1cccnc1	i	i	-7.4*	-9	i
COc1cc(S(=O)(=O)NC2CCSc3ccccc32)ccc1NC(C)=O (stereo unspecified)	i	i	i	-5	i
Cc1ccc2c(c1)CC(C)N2S(=O)(=O)c1nnc(NC(=O)CC(C)C)s1 (stereo unspecified)	i	i	i	-4	i
Cc1ccc(/C=C2\Oc3c(ccc(O)c3CN3CCN(CCO)CC3)C2=O)cc1	11*	i	i	-14	i
NS(=O)(=O)c1cccc(NC(=O)CN2CCc3ccccc32)c1	i	i	i	-11	i
CCCCNC(=O)/C(C#N)=c1\s/c(=C\c2ccccc2OC(F)F)c(=O)n1CCCOC	7*	i	i	-9	i
O=C(c1ccc2n[nH]nc2c1)N1CCN(c2ccc(C(F)(F)F)cn2)CC1	x	i	x	x	x
O=C(Nc1ccccc1NC(=O)c1csnn1)c1csnn1	i	i	i	-3	i
COc1ccc(C2CC(c3ccccc3)=NN2c2ccc(Cl)c(C(=O)O)c2)cc1 (stereo unspecified)	i	i	i	-4	i
CC(C(=O)N1CCCC1)N1CCN(c2ccccc2O)CC1 (stereo unspecified)	i	i	i	11*	i
